Experiment [1] concerns the target T1, Cannabinoid receptor 2 (Homo sapiens, UniProt P34972). Description: Displacement of [3H]-CP55940 from human recombinant CB2 receptor expressed in CHO-K1 cell membrane measured after 3 hrs by scintillation spectrometry. Type of experiment: cell membranes.
The target in experiment [2] is T2, Cannabinoid receptor 1 (Homo sapiens, UniProt P21554). Description: Displacement of [3H]-CP55940 from human recombinant CB1 receptor expressed in CHO-K1 cell membrane measured after 3 hrs by scintillation spectrometry. Type of experiment: cell membranes. (In a radioligand displacement assay an active substance lowers the binding of a labelled ligand.)
The target of experiment [3] is T2, Cannabinoid receptor 1. Description: Displacement of [3H]-CP55940 from human recombinant CB1 receptor expressed in CHO-K1 cell membrane at 1 uM measured after 3 hrs by scintillation spectrometry. The format is cell membranes.
Experiment [4] deals with T1, Cannabinoid receptor 2. Description: Displacement of [3H]-CP55940 from human recombinant CB2 receptor expressed in CHO-K1 cell membrane at 1 uM measured after 3 hrs by scintillation spectrometry. Type of experiment: cell membranes.
The target of experiment [5] is T1, Cannabinoid receptor 2. Kind of experiment: Agonist activity at human recombinant CB2 receptor expressed in CHO-K1 cell membrane assessed as increase in GTPgammaS binding at 1 uM pretreated for 30 mins followed by [35S]GTPgammaS addition for 90 mins by [35S]GTP-gammaS binding assay relative to CP55940. The format is functional, cell membranes. To be noted: time 120.0 min. The gist of the method:
(§1)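 Membranes (5 μg) from PathHunter CHOK1 cells stably expressing hCB1 or hCB2 pre-incubated 30 min at room temperature with test ligand at 1 μM final, 1 μM GDP and 5 μg saponin in Tris-HCl pH 7.4, MgCl2, NaCl, EDTA, BSA, DTT. [35S]GTPγS (0.3 nM final) was then added for 90 min at 25 °C. Filtration on GF/B. Emax given relative to CP55,940 (100%), two experiments in duplicate.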

The species named for experiment [6] is Homo sapiens. Kind of experiment: Selectivity ratio of Ki for human recombinant CB2 receptor expressed in CHO-K1 cell membrane to Ki for human recombinant CB1 receptor expressed in CHO-K1 cell membrane. Type of experiment: cell-based.
The target in experiment [7] is T2, Cannabinoid receptor 1. Kind of experiment: Agonist activity at human recombinant CB1 receptor expressed in CHO-K1 cell membrane assessed as increase in GTPgammaS binding at 1 uM pretreated for 30 mins followed by [35S]GTPgammaS addition for 90 mins by [35S]GTP-gammaS binding assay relative to CP55940. The format is functional, cell membranes. To be noted: time 120.0 min. Summed up:
as §1
In general terms: GTPγS is a poorly hydrolysed GTP analogue; its binding reports G protein activation.

For experiment [8], the target named is T1, Cannabinoid receptor 2. Description: Agonist activity at human recombinant CB2 receptor expressed in CHO-K1 cell membrane assessed as increase in GTPgammaS binding pretreated for 30 mins followed by [35S]GTPgammaS addition for 90 mins by [35S]GTP-gammaS binding assay. Type of experiment: functional, cell membranes. Summed up: (§2)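 Concentration-response [35S]GTPγS binding on 5 μg hCB1 or hCB2 CHOK1 membranes. Ligand, 1 μM GDP and saponin pre-incubated 30 min at room temperature, then 0.3 nM [35S]GTPγS added for 90 min at 25 °C. Filtration read-out. Three experiments in duplicate.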

In experiment [9] the target is T2, Cannabinoid receptor 1. Description: Agonist activity at human recombinant CB1 receptor expressed in CHO-K1 cell membrane assessed as increase in GTPgammaS binding pretreated for 30 mins followed by [35S]GTPgammaS addition for 90 mins by [35S]GTP-gammaS binding assay. The format is functional, cell membranes. Summed up: as §2

SMILES strings stand for the structures. Bounds are passed on as bounds.

T2 sequence (P21554 whole entry): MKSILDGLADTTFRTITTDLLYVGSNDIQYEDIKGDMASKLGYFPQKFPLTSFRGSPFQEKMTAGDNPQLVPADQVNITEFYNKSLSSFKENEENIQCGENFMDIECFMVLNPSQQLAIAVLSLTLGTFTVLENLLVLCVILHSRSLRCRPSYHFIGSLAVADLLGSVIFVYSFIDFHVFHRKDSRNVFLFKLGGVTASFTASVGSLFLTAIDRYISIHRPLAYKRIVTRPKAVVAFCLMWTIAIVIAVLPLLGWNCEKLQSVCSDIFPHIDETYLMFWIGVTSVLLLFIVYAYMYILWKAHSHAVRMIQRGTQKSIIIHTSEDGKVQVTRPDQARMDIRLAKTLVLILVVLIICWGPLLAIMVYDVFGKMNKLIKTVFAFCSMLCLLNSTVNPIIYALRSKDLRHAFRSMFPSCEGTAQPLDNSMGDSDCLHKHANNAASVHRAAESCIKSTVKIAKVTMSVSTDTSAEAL
T1 sequence (P34972 whole entry): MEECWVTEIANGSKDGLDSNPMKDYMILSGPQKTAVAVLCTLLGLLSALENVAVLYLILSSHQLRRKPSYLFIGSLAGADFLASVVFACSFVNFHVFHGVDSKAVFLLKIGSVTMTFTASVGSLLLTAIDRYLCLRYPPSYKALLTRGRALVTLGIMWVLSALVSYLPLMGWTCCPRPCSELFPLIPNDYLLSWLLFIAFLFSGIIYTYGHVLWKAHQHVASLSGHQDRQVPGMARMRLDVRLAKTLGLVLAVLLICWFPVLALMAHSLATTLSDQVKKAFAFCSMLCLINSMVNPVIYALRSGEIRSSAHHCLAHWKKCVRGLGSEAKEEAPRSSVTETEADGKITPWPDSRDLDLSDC

`CCCCC1(c2cc(O)c3cc(C)c(=O)oc3c2)CCCCC1`: the Ki in [1] (read-out: Ki) is 106 nM; in experiment [2] (read-out: pKi (converted)) it was greater than 1000 nM. The inhibition (as a rule, the drop in the measured response relative to a control, in per cent) was 19% in [3] and greater than 50% in experiment [4] (filed as agonist). Moreover, the Emax – broadly, the size of the effect at its maximum, as opposed to the concentration needed – in [5] (filed as agonist) amounted to 66%.

As to `CCCCc1cc2c(O)cc(C3(CCCC)CCCCC3)cc2oc1=O`, the Ki in experiment [1] (read-out: Ki) is 12.5 nM; in experiment [2] (read-out: pKi (converted)), greater than 1000 nM. Moreover, the inhibition in experiment [3] (filed as agonist) was 48%; in experiment [4] (filed as agonist), greater than 50%. Also, the Ratio Ki in [6] is 79. Also, in experiment [5] (filed as agonist), the maximum response (Emax) was found to be 65%.

On to `CCCCC1(c2cc(O)c3cc(CC)c(=O)oc3c2)CCCCC1`, for which the Ki is 39.1 nM in [1] (read-out: Ki) and greater than 1000 nM in experiment [2] (read-out: pKi (converted)). Besides, the inhibition in experiment [3] was 39%; in experiment [4] (filed as agonist), greater than 50%. The Emax in experiment [5] (filed as agonist) stood at 65%.

As for `CCCCCc1cc(OC)c2cc(Cc3cccnc3)c(=O)oc2c1`, the values for the Ki in experiment [1] (read-out: Ki) and in experiment [2] (read-out: Ki) were 56.5 nM and 171 nM, respectively. Further, the inhibition in [3] (filed as agonist) and in experiment [4] (filed as agonist) was greater than 50% in each case. For the same molecule, the maximal response (Emax) in experiment [7] (filed as agonist) and in [5] (filed as agonist) was 40% each time.

Take `CCCCC1(c2cc(O)c3cc(CC)c(=O)oc3c2)CCCC1`: the Ki in experiment [1] (read-out: Ki) is 60.6 nM; in experiment [2] (read-out: pKi (converted)), greater than 1000 nM. Moreover, the inhibition in experiment [3] is 34%; in experiment [4] (filed as agonist) it was greater than 50%. For the same molecule, in experiment [5] (filed as agonist), the maximum response (Emax) was 87%.

For `CCCCC1(c2cc(O)c3cc(Cc4cccnc4)c(=O)oc3c2)CCCC1`, the results for the Ki in experiment [1] (read-out: Ki) and in [2] (read-out: pKi (converted)) were 310 nM and greater than 1000 nM, respectively. Besides, the inhibition is 19% in [3] and greater than 50% in experiment [4] (filed as agonist). Further, in [5] (filed as agonist), the Emax is 82%.

For the molecule `CCCCc1cc2c(O)cc(C3(CCCC)CCCC3)cc2oc1=O`, the Ki in [1] (read-out: Ki) is 13.7 nM; in [2] (read-out: pKi (converted)), 1000 nM. In addition, the inhibition was 50% in [3] (filed as agonist) and greater than 50% in [4] (filed as agonist). In addition, in experiment [8], the 50% effective concentration (EC50) (in general, the concentration giving half of the maximal effect) is 18 nM. Besides, the Emax in experiment [5] (filed as agonist) came to 85%.

Consider `CCCCC1(c2cc(O)c3cc(CCC)c(=O)oc3c2)CCCC1`, for which the Ki in [1] (read-out: Ki) was 18.6 nM; in experiment [2] (read-out: pKi (converted)), greater than 1000 nM. The results for the inhibition in experiment [3] (filed as agonist) and in experiment [4] (filed as agonist) were 47% and greater than 50%, respectively. In addition, the Emax in experiment [5] (filed as agonist) was 91%.

For `CCCCC1(c2cc(O)c3cc(Cc4ccccn4)c(=O)oc3c2)CCCCC1`, the Ki in experiment [1] (read-out: Ki) was 71.9 nM; in [2] (read-out: pKi (converted)), greater than 1000 nM. Also, the inhibition in experiment [3] was -7%; in experiment [4] (filed as agonist), greater than 50%. Besides, the EC50 in experiment [8] worked out at 42 nM. Further, in experiment [5] (filed as agonist), the Emax amounted to 68%.

In the case of `CCCCC1(c2cc(OC)c3cc(Cc4ccncc4)c(=O)oc3c2)CCCC1`, the Ki in experiment [1] (read-out: pKi (converted)) and in experiment [2] (read-out: pKi (converted)) was greater than 1000 nM in each case. Moreover, the figures for the inhibition in experiment [3] and in experiment [4] were 28% and 9%, respectively.

For `CCCCC1(c2cc(OC)c3cc(Cc4ccccn4)c(=O)oc3c2)CCCCC1`, the Ki in [1] (read-out: pKi (converted)) and in experiment [2] (read-out: pKi (converted)) was greater than 1000 nM throughout. The inhibition in experiment [3] (filed as agonist) amounted to 47%; in experiment [4], 12%.

Regarding `CCCCC(C)(C)c1cc(O)c2cc(Cc3ccccc3)c(=O)oc2c1`, the Ki in experiment [1] (read-out: pKi (converted)) and in experiment [2] (read-out: pKi (converted)) was greater than 1000 nM throughout. Moreover, the results for the inhibition in experiment [3] and in [4] were 12% and 24%, respectively.

As to `CCCCC1(c2cc(O)c3cc(CCC)c(=O)oc3c2)CCCCC1`, the values for the Ki in experiment [1] (read-out: Ki) and in [2] (read-out: Ki) were 6.5 nM and 159 nM, respectively. The inhibition in experiment [3] (filed as agonist) and in experiment [4] (filed as agonist) was greater than 50% throughout. Besides, the Emax in experiment [7] came to 23%; in [5] (filed as agonist), 62%. Also, the EC50 was determined as 4.51 nM in [8] and 1120 nM in experiment [9].

With `CCCCC(C)(C)c1cc(OC)c2cc(Cc3ccccc3OC)c(=O)oc2c1`, the values for the Ki in [1] (read-out: Ki) and in experiment [2] (read-out: Ki) were 231 nM and 196 nM, respectively. Also, the inhibition in experiment [3] (filed as agonist) and in experiment [4] (filed as agonist) was greater than 50% in each case.

Take `CCCCC1(c2cc(OC)c3cc(CC)c(=O)oc3c2)CCCCC1`: the Ki in experiment [1] (read-out: pKi (converted)) and in experiment [2] (read-out: pKi (converted)) was greater than 1000 nM each time. The values for the inhibition in [3] and in experiment [4] were 6% and -1%, respectively.

In the case of `CCCCC1(c2cc(OC)c3cc(Cc4cccnc4)c(=O)oc3c2)CCCC1`, the Ki in [1] (read-out: pKi (converted)) and in experiment [2] (read-out: pKi (converted)) was greater than 1000 nM in each case. Also, the inhibition is 29% in experiment [3] and 40% in experiment [4] (filed as agonist).

Turning to `CCCCCc1cc(OC)c2cc(Cc3ccccn3)c(=O)oc2c1`, the Ki was 82.4 nM in [1] (read-out: Ki) and 70.3 nM in [2] (read-out: Ki). The inhibition in [3] (filed as agonist) and in experiment [4] (filed as agonist) was greater than 50% throughout. Moreover, the Emax in [7] (filed as agonist) was found to be 46%; in experiment [5] it was 34%. Also, the half-maximal effective concentration (EC50) in experiment [8] came out at 188 nM; in experiment [9], 1010 nM.
